≈ marks a conversion by molar mass, not a printed value. Calls of active or inactive are those of the source. No cut-off for these calls is given here.
Assays:
Salmonella typhi [1] = test: Antimicrobial activity against Salmonella typhi at 1 mg/ml incubated for 20 to 30 mins followed by incubation for 24 hrs at 37 degC by agar plate method; type: functional, Salmonella enterica subsp. enterica serovar Typhi; details: for zone of inhibition at 1000 µg/mL: Salmonella enterica, read-out: DIZ; for diameter of the inhibition zone (DIZ): Salmonella enterica subsp. enterica serovar Typhi
Outline: (§1)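 Agar well diffusion on nutrient agar. Plates swabbed with 60 µL inoculum, 8 mm wells loaded with 100 µL sample at 1.0 mg/mL, streptomycin standard and control in separate wells. Plates held 20–30 min at 4 °C for diffusion, then 24 h at 37 °C. Zone diameter read in mm; triplicate.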

[2] = Anti-inflammatory activity at 50 ug/ml using bovine serum albumin and egg albumin proteins incubated at 37 degC for 20 mins and then heated to 95 degC for 20 mins by UV-visible Spectrophotometry based protein denaturation method; type: functional
Outline: (§2)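 Albumin (bovine serum or egg) at 1% in 50 mM sodium phosphate buffer pH 6.4. Mixture is 0.1 ml test sample (1 mg/ml) plus 0.2 ml albumin, made to 5 ml with buffer. Held 37 °C for 20 min, then 95 °C for 20 min. Cooled to room temperature, turbidity read at 660 nm. % inhibition = (Abs control − Abs sample)/Abs control × 100. Triplicate, averaged.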

U-937 [3] = test: Anti-inflammatory activity in human U937 cells assessed as inhibition of LPS-induced IL6 production at 10 uM pre-incubated for 1 hr before LPS stimulation for 24 hrs by ELISA method; type: functional
Outline: (§3)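 Human U937 cells grown in RPMI1640 with 10% FBS at 37 °C, 5% CO2. Differentiated with PMA 30 ng/ml for 24 h. Test compounds added for 1 h, then LPS 1 µg/ml for 24 h. TNF-α and IL-6 in supernatant measured by ELISA. Three independent experiments.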

Salmonella paratyphi [4] = test: Antimicrobial activity against Salmonella paratyphi at 1 mg/ml incubated for 20 to 30 mins followed by incubation for 24 hrs at 37 degC by agar plate method; type: functional, Salmonella enterica subsp. enterica serovar Paratyphi A; details: for zone of inhibition at 1000 µg/mL: Salmonella enterica, read-out: DIZ; for diameter of the inhibition zone (DIZ): Salmonella enterica subsp. enterica serovar Paratyphi A; outline: as §1
[5] = Anti-inflammatory activity using bovine serum albumin and egg albumin proteins incubated at 37 degC for 20 mins and then heated to 95 degC for 20 mins by UV-visible Spectrophotometry based protein denaturation method; type: functional; outline: as §2
[6] = Anti-inflammatory activity at 100 ug/ml using bovine serum albumin and egg albumin proteins incubated at 37 degC for 20 mins and then heated to 95 degC for 20 mins by UV-visible Spectrophotometry based protein denaturation method; type: functional; outline: as §2
U-937 [7] = test: Anti-inflammatory activity in human U937 cells assessed as inhibition of LPS-induced TNFalpha production at 10 uM pre-incubated for 1 hr before LPS stimulation for 24 hrs by ELISA method; type: functional; outline: as §3
Micrococcus luteus [8] = test: Antimicrobial activity against Micrococcus luteus at 1 mg/ml incubated for 20 to 30 mins followed by incubation for 24 hrs at 37 degC by agar plate method; type: functional; details: for zone of inhibition at 1000 µg/mL: read-out: DIZ
Outline: (§4)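 Agar well diffusion on nutrient agar. Plates swabbed with 60 µL inoculum; 8 mm wells loaded with 100 µL of compound at 1.0 mg/mL. Held 20–30 min at 4 °C for diffusion, then 24 h at 37 °C. Inhibition zone diameter read in mm. Triplicate.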

Micrococcus luteus [9] = test: Antimicrobial activity against Micrococcus luteus incubated for 12 to 16 hrs followed by plating in nutrient agar by tube dilution method; type: functional
Outline: (§5)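 Tube dilution, serial from 500 to 1.9 µg/mL, plus drug-free control tube. Each tube inoculated with 1 mL culture at OD 0.2, incubated 37 °C for 12–16 h. MIC is the lowest concentration with no growth by turbidity. MBC is found by plating each tube on nutrient agar: the lowest concentration at which all cells are killed.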

Salmonella typhi [10] = test: Antimicrobial activity against Salmonella typhi incubated for 12 to 16 hrs by tube dilution method; type: functional; details: Salmonella enterica subsp. enterica serovar Typhi
Outline: (§6)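 Broth tube dilution, two-fold serial dilutions from 500 to 1.9 µg/mL plus a drug-free control tube. Each tube inoculated with 1 mL culture at OD 0.2 (~McFarland standard), 37 °C for 12-16 h. Turbidity compared with the control tube. MIC is the lowest concentration giving complete growth inhibition.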

Micrococcus luteus [11] = test: Antimicrobial activity against Micrococcus luteus incubated for 12 to 16 hrs by tube dilution method; type: functional; outline: as §5
Staphylococcus aureus = test: Antimicrobial activity against Staphylococcus aureus at 1 mg/ml incubated for 20 to 30 mins followed by incubation for 24 hrs at 37 degC by agar plate method; type: functional; outline: as §4
Salmonella paratyphi [12] = test: Antimicrobial activity against Salmonella paratyphi incubated for 12 to 16 hrs followed by plating in nutrient agar by tube dilution method; type: functional; details: Salmonella enterica subsp. enterica serovar Paratyphi A
Outline: (§7)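 After 12-16 h at 37 °C in tube dilution (500 to 1.9 µg/mL; 1 mL inoculum at OD 0.2), the culture from each tube was plated on nutrient agar. MBC is the concentration at which cells are completely killed.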

Salmonella paratyphi [13] = test: Antimicrobial activity against Salmonella paratyphi incubated for 12 to 16 hrs by tube dilution method; type: functional; details: Salmonella enterica subsp. enterica serovar Paratyphi A; outline: as §6
Salmonella typhi [14] = test: Antimicrobial activity against Salmonella typhi incubated for 12 to 16 hrs followed by plating in nutrient agar by tube dilution method; type: functional; details: Salmonella enterica subsp. enterica serovar Typhi; outline: as §7

Structure (SMILES)	zone of inhibition at 1000 µg/mL (Salmonella typhi [1]) [mm]	inhibition [2]	inhibition at 10 µM (U-937 [3]) [%]	zone of inhibition at 1000 µg/mL (Salmonella paratyphi [4]) [mm]	IC50 [5]	inhibition [6]	inhibition at 10 µM (U-937 [7]) [%]	zone of inhibition at 1000 µg/mL (Micrococcus luteus [8]) [mm]	diameter of the inhibition zone (DIZ) (Salmonella typhi [1])	MBC (Micrococcus luteus [9])	MIC (Salmonella typhi [10])	MIC (Micrococcus luteus [11])	diameter of the inhibition zone (DIZ) (Staphylococcus aureus)	diameter of the inhibition zone (DIZ) (Micrococcus luteus [8])	MBC (Salmonella paratyphi [12])	diameter of the inhibition zone (DIZ) (Salmonella paratyphi [4])	MIC (Salmonella paratyphi [13])	MBC (Salmonella typhi [14])
Cc1ccc(-n2cc(CO)c(-c3ccccc3)n2)cc1	17	40.5%	23.8	12.5	73.42 µg/mL (≈ 278 µM)	68.1%	–	–	–	–	–	–	–	–	–	–	–	–
OCc1cn(-c2ccccc2)nc1-c1ccccc1	11.5	75.9%	19.6	14	56.86 µg/mL (≈ 227 µM)	87.9%	1.44	–	–	–	–	–	–	–	–	–	–	–
OCc1cn(Cc2cn(-c3ccc(Cl)cc3)nc2-c2ccccc2)nn1	19.5	55.2%	38.8	16.5	63.74 µg/mL (≈ 174 µM)	78.5%	12.7	11.5	–	–	–	–	–	–	–	–	–	–
OCc1cn(Cc2cn(-c3ccccc3)nc2-c2ccc(Cl)cc2Cl)nn1	14	50.9%	39.6	17	65.17 µg/mL (≈ 163 µM)	76.7%	9.9	–	–	–	–	–	–	–	–	–	–	–
OCc1cn(-c2ccccc2)nc1-c1ccc(Cl)cc1	–	67.2%	24.1	12	59.79 µg/mL (≈ 210 µM)	83.6%	3.32	–	–	–	–	–	–	–	–	–	–	–
Cc1ccc(-n2cc(CO)c(-c3ccccc3)n2)cc1C	14.5	66.4%	46.4	12	59.79 µg/mL (≈ 215 µM)	83.6%	8.35	–	–	–	–	–	–	–	–	–	–	–
Cc1ccc(-c2nn(-c3ccccc3)cc2CO)cc1	19	60.3%	20.9	14	61.05 µg/mL (≈ 231 µM)	81.9%	0.74	16.5	–	–	–	–	–	–	–	–	–	–
CCOC(=O)c1nnn(Cc2cn(-c3ccccc3)nc2-c2ccccc2)c1C(=O)OCC	–	inactive	–	–	Not Active	inactive	–	–	inactive	inactive	inactive	inactive	inactive	inactive	inactive	inactive	inactive	inactive
Nc1ccc(-c2cn(Cc3cn(-c4ccccc4)nc3-c3ccccc3)nn2)cc1	–	inactive	–	–	Not Active	inactive	–	–	inactive	inactive	inactive	inactive	inactive	inactive	inactive	inactive	inactive	inactive
Cc1ccc(-n2cc(CN=[N+]=[N-])c(-c3ccccc3)n2)cc1C	–	inactive	–	–	Not Active	inactive	–	–	inactive	inactive	inactive	inactive	inactive	inactive	inactive	inactive	inactive	inactive
OCc1cn(-c2ccccc2)nc1-c1ccc(Cl)cc1Cl	13.5	60.3%	18.3	11.5	62.37 µg/mL (≈ 195 µM)	80.2%	4.92	–	–	–	–	–	–	–	–	–	–	–
CCOC(=O)c1nnn(Cc2cn(-c3ccccc3)nc2-c2ccc(C)cc2)c1C(=O)OCC	–	inactive	–	–	Not Active	inactive	–	–	inactive	inactive	inactive	inactive	inactive	inactive	inactive	inactive	inactive	inactive
Clc1ccc(-c2cn(Cc3cn(-c4ccccc4)nc3-c3ccccc3)nn2)cc1	–	inactive	–	–	Not Active	inactive	–	–	inactive	inactive	inactive	inactive	inactive	inactive	inactive	inactive	inactive	inactive
Fc1ccc(-c2cn(Cc3cn(-c4ccccc4)nc3-c3ccccc3)nn2)cc1	–	inactive	–	–	Not Active	inactive	–	–	inactive	inactive	inactive	inactive	inactive	inactive	inactive	inactive	inactive	inactive
Clc1ccc(-n2cc(Cn3cc(-c4ccccc4)nn3)c(-c3ccccc3)n2)cc1	–	inactive	–	–	Not Active	inactive	–	–	inactive	inactive	inactive	inactive	inactive	inactive	inactive	inactive	inactive	inactive
Cc1ccc(-c2nn(-c3ccccc3)cc2Cn2cc(CO)nn2)cc1	15	21.6%	42	14	128.89 µg/mL (≈ 373 µM)	38.8%	14.8	–	–	–	–	–	–	–	–	–	–	–
COC(=O)c1nnn(Cc2cn(-c3ccc(C)cc3)nc2-c2ccccc2)c1C(=O)OC	–	inactive	–	–	Not Active	inactive	–	–	inactive	inactive	inactive	inactive	inactive	inactive	inactive	inactive	inactive	inactive
Clc1ccc(-c2nn(-c3ccccc3)cc2Cn2cc(-c3ccccc3)nn2)cc1	–	inactive	–	–	Not Active	inactive	–	–	inactive	inactive	inactive	inactive	inactive	inactive	inactive	inactive	inactive	inactive

Source: ChEMBL document CHEMBL4177578, “Synthesis, pharmacological activities and molecular docking studies of pyrazolyltriazoles as anti-bacterial and anti-inflammatory agents” (Bioorg Med Chem, 2017)
